Screening data deposited in PubChem BioAssay by several laboratories.
GPR7 antag: GPR7 receptor antagonists, primary screen, cell-based, fluorescence, single concentration | GPR7-expressing cells, fluorescence antagonist assay | inhibition, % at 4.4 µM | actives 1.1% (n = 290,000) | AID 1861, 2009; in the data active means inhibition above about 16%, passing the limit was not always enough;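 further: cells stimulated with the agonist NPW; 0% = agonist with vehicle and 100% = vehicle without agonist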
CHO parental Ca: ATP-evoked calcium signal inhibitors, parental CHO, primary screen, counter-screen for OX1R antagonist project, cell-based, fluorescence, Fluo-8 calcium dye; parental CHO-K1, ATP-induced calcium, Fluo-8 fluorescence; inhibition, % at 5.6 µM; actives 0.63% (n = 330,000); AID 463079, 2010;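 active means inhibition above that plate's mean sample inhibition plus 3 SD, cut at about 26% in these data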;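 further: 0% = ATP-challenged DMSO wells and 100% = DMSO wells without ATP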
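Test system: untransfected parental CHO cell line; also added: ATP stimulus; dosing: 5.6 µM, single dose; signal: calcium-sensitive Fluo-8 fluorescence; measure: percent inhibition of ATP-evoked calcium rise, normalized to controls; benchmarks: low control ATP plus DMSO, high control DMSO only; replication: one well per compound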
OX1R antag-1: OX1R (HCRTR1) antagonists, primary screen, fluorescence, CHO/OX1R cells, Fluo-8 calcium, orexin A. inhibition, % at 5 µM. AID 434989, 2010. actives 0.43% (n = 330,000). Fluo-8 calcium fluorescence;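 active means inhibition above its plate's threshold, mean inhibition of all tested compounds on the plate plus 3 SD, cut at about 37% in these data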;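 further: 0% = orexin A challenge wells and 100% = SB-334867-A antagonist wells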
Target sequence (O43613 whole entry, looked up): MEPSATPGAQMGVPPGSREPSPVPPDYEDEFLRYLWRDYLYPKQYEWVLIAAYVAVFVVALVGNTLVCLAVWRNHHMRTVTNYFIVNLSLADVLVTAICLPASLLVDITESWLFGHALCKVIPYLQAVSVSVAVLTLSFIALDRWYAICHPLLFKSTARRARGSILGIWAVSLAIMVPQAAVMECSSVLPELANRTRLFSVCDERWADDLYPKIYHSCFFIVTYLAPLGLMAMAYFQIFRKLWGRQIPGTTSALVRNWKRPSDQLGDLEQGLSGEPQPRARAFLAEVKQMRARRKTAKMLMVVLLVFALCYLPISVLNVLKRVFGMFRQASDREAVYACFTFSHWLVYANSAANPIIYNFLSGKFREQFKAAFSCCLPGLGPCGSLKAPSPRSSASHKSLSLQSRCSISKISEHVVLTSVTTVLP
EP2 modulator: EP2 receptor modulators, cAMP readout, primary screen, cell-based, HTRF cAMP, PGE2 stimulation. Prostaglandin E2 receptor EP2 subtype (Homo sapiens), P43116. EP2-expressing cells, cAMP HTRF FRET, PGE2 co-stimulation. induction, % at 25 µM. actives 0.83% (n = 260,000);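 active means compounds whose cAMP rise, as percent of the full-agonist control response, exceeds 60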;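 further: rat C6 glioma line stably carrying human EP2 under a CMV promoter; the protocol text gives 20 µM as final concentration; 100% = response of wells given 1 µM PGE2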
EP2 antag: human EP2 receptor antagonists, primary screen, TR-FRET cAMP, C6 glioma cells; actives 0.52% (n = 260,000); inhibition, % at 25 µM; C6 glioma cells expressing human EP2; cells stimulated with saturating PGE2; Prostaglandin E2 receptor EP2 subtype (Homo sapiens), P43116; AID 1422, 2008;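 active means percent inhibition above 40 after rounding to a whole number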;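 further: rat C6 glioma host cells with rolipram phosphodiesterase inhibitor present; the protocol text gives 20 µM as final concentration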
OX1R antag-2: antagonists of human orexin 1 receptor (OX1R); Orexin/Hypocretin receptor type 1 (Homo sapiens), O43613; OX1R-expressing cells, FRET antagonist read-out; inhibition, % at 6.6 µM; actives 1.8% (n = 330,000); AID 485270, 2010; in the data active means inhibition mostly above about 38%, no sharp cut-off; inactive means mostly below about 40%;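 further: 0% = agonist challenge alone and 100% = reference antagonist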
EP2 confirm: cAMP induction in EP2, EP4, beta2-AR and parental cells, confirmation, counter-screen for EP2 modulator project, cell-based, five parallel assays, C6 glioma, HEK293. AID 1080, 2008. actives 47% (n = 1,300). calls only at 20 µM (by protocol). shares compounds with EP2 modulator. cAMP HTRF induction; plus low (about EC15) PGE2 agonist;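 active means cAMP induction above 50% in the main assay while under 30% in all four parallel counter assays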;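 further: rat C6 glioma cells stably expressing human EP2 receptor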
* marks the source's active call; other numbers are inactive results; i = inactive; · = no result shown; + = active, no number. This is a sample that favours compounds with a hit; in the whole collection about 3.7% have one here.

SMILES	GPR7 antag	CHO parental Ca	OX1R antag-1	EP2 modulator	EP2 antag	OX1R antag-2	EP2 confirm
Cc1ccc(Cn2cnc3c(cnn3C(C)(C)C)c2=O)cc1	1	-16	-25	11	1	2	·
CCc1cc2cc3c(cc2nc1SCC(=O)OC(C)C)OCO3	-8	-21	-34	81*	2	21	+
CCN(CC)S(=O)(=O)c1cccc(NC(=O)COC(=O)/C=C/c2ccco2)c1	-7	-11	-15	-22	8	8	·
CCCOC(=O)C1NC(=O)N2C(C(=O)OCCC)C(C)(C)S[C@H]12 (stereo partly specified)	·	-13	-13	·	2	9	·
O=[N+]([O-])c1ccc(N2CCN(c3ccc([N+](=O)[O-])cc3CO)CC2)c(CO)c1	20	32	14	·	·	16	·
C=CCNc1cnn(-c2ccccc2)c(=O)c1Cl	-13	-5	3	-2	9	12	·
CCC(C)(C(=O)NC1CCCCC1)N(C(=O)C1CCC(=O)N1)c1ccccc1 (stereo unspecified)	-1	-6	-10	67*	7	16	i
CCCCn1c(=O)c2ccccc2c2ccccc2c1=O	-13	-14	-34	82*	9	15	+
C/C(CCC(C)C)=N\NC(=S)NCc1ccccc1	-4	-24	-15	66*	8	31	+
CNC(=O)c1ccsc1NC(=O)CCS(=O)(=O)c1ccccc1	4	2	-9	8	5	7	·
Cc1cccc(Cn2c(=O)n(Cc3ccco3)c(=O)c3ccccc32)c1	-5	-24	-21	76*	13	23	i
COc1ccc(S(=O)(=O)CCC(=O)N2CCN(c3cccc(Cl)c3)CC2)cc1	0	-1	-11	·	·	37	·
Cc1ccc(C(=O)Nc2ccccc2C(=O)NCc2ccccc2)cc1	-1	-29	-40	67*	2	21	i
Cc1cc2ccccc2nc1SCC(=O)NC1CCCC1	12	-24	-22	77*	10	30	i
O=C(Nc1ccccc1Sc1ccccc1)c1ccc(F)cc1	-14	-24	-24	72*	2	17	+
CSc1nnc(CSCc2ccc(Cl)cc2Cl)n1-c1ccccc1	0	-14	-26	61*	5	9	+
O=C(NNc1ccc([N+](=O)[O-])cc1[N+](=O)[O-])C1C2CCCCC21 (stereo unspecified)	-6	-14	-12	65*	8	30	+
Cc1ccccc1S(=O)(=O)c1c(C)cc(C)n(CC(C)C)c1=O	-7	-17	-30	70*	9	10	+
CC(C)NC(=O)C1CCCN1C(=O)OCc1ccccc1 (stereo unspecified)	·	·	·	-27	9	·	·
CCCCCCC/C=C\CCCCCCCCC(=O)O	·	·	·	94*	10	·	+
CCOC(=O)Cn1c(=NC(=O)c2cccs2)sc2cc(C(=O)OC)ccc21	-11	4	-24	15	7	2	·
Cc1cccc(C)c1NC(=O)CSc1nc2cc3c(cc2cc1C#N)OCCO3	·	·	·	10	19	·	·
CC1Cc2ccccc2N1C(=O)CSc1nnc(Cc2ccccc2)n1CCc1ccccc1 (stereo unspecified)	-3	·	·	66*	·	·	i
CCN(c1cccc(C)c1)S(=O)(=O)c1ccc2c3c(cccc13)C(=O)N2	-15	-19	-20	79*	15	39	+
O=C(Nc1cccc(Cl)c1N1CCCC1)c1ccc(Br)o1	-5	-27	-76	69*	6	7	+
SMILES	GPR7 antag	CHO parental Ca	OX1R antag-1	EP2 modulator	EP2 antag	OX1R antag-2	EP2 confirm
CC1(C)NC(=O)N(CC(=O)OCC(=O)Nc2cccc(F)c2)C1=O	-18	-4	-13	1	19	10	·
Cc1c(CCOC(=O)c2cc([N+](=O)[O-])cc([N+](=O)[O-])c2)sc[n+]1CC(=O)c1ccccc1	-8	-23	-16	-11	8	26	·
COc1ccc(N2CCN(C(=O)CSc3nnnn3-c3ccc(OC)cc3)CC2)cc1	·	·	·	-34	6	·	·
O=C(/C=C/Nc1ccccc1Oc1ccccc1)c1ccco1	-23	-30	-48	65*	8	12	i
CN(C)Cc1ccccc1Sc1cccc2ccccc12	5	-13	-20	75*	8	10	+
CN(C)c1ccc2c3c(cccc13)C(=O)N(c1ccccc1)C2=O	5	5	3	-6	10	20	·
COc1cc(-c2noc(-c3cccc(Cl)c3)n2)cc(OC)c1OC	-6	-2	2	55	2	11	+
COC(=O)c1cccc(COC(=O)c2cc3ccccc3oc2=O)c1	-11	-21	-14	·	·	2	·
CCOc1cc(N2CCOCC2)c(OCC)cc1NC(=O)COc1ncnc2ccccc12	-5	-18	-13	12	7	2	·
Cc1ccc(C(=O)N2N=C(c3ccccc3)CC2(O)C(F)(F)F)o1 (stereo unspecified)	-1	-15	-21	70*	7	26	i
CC1=CC2C(C(C)C)CCC(C)(O)C2CC1 (stereo unspecified)	·	·	·	65*	6	·	+
CCn1c(=S)[nH]c2c(c1=O)C(C)(C)Cc1ccccc1-2	-18	·	·	66*	21	·	i
CNCCOc1ccc(Cl)c(Cl)c1	-1	-8	-3	-17	8	12	·
O=C(N/N=C/c1ccco1)C1CCCC1	-11	-6	-9	·	·	24	·
CC[C@@H](Cn1nc(-c2cccs2)ccc1=O)NC(=O)c1cnccn1	·	·	·	-1	5	·	·
